Measured values taken from the EternaBench riboswitch data.

Tested on: MS2 coat protein
Assay: apparent Kd, MS2 coat protein; higher = weaker binding; RNA-MaP array; FMN 200 µM where present
Method in brief: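 The apparent Kd is the median of filtered binding-curve fits, one per cluster, to green signal normalised to red-channel RNA signal and control-cluster median Fmax. The clusters were on Illumina sequencing chips, and stalled E. coli RNA polymerase had transcribed the designs on them. Titration used SNAP-549-labelled MS2 coat protein from 0.7 or 1.5 nM, doubling to 3 µM, without and then with constant ligand, in 100 mM Tris-HCl pH 7.5, 80 mM KCl, 4 mM MgCl2, BSA, DTT, yeast tRNA and Tween-20.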

[1] = designed as: OFF switch for flavin mononucleotide, no ligand
[2] = ligand present: flavin mononucleotide, designed as: OFF switch for flavin mononucleotide
[3] = designed as: ON switch for flavin mononucleotide, no ligand
[4] = ligand present: flavin mononucleotide, designed as: ON switch for flavin mononucleotide

UCACGGGACUAAGGAUAUACAUGAACCAUUUUUGUAGAAGGUAGAAUGUUUGAUCAUAAACUAAACAUGAGGAUCACCCAUGUU
apparent Kd [1]: 23.4 nM | apparent Kd [2]: 21 nM

AAAUAAAGCAGUGUGGUAAGAUCACAUGAGGAUCACCCAUGUAAGGAUAUGACGAGCAAAGCUCGUCAGAAGGUACGUCACUGC
apparent Kd [1]: 34 nM | apparent Kd [2]: 133 nM

CUAAAUCAUGUAGGAUAUGCGUGGCGAAGCUAUGCAGAAGGACAUGAGGAUCACCCAUGUCUUUCCGUCUGCGUACAGACGGAA
apparent Kd [1]: 28.6 nM | apparent Kd [2]: 282 nM

UCGCUGCGAGGAUAUACGUGCGCGCGCUCGCGUUCGCGCGUACAUGAGGAUCACCCAUGUAGAAGGCGCGCUGC
apparent Kd [1]: 13.5 nM | apparent Kd [2]: 13.2 nM

GGUAAAUAAAGAGUACUGUUUUGAACAUGAGGAUCACCCAUGUAGGAUAUGCGAGUUUUGAAUUUGCAGAAGGACAUUUUUAGC
apparent Kd [1]: 19.6 nM | apparent Kd [2]: 20.4 nM

GUAGUGUAGUGAGGAUAUACGAGAUCGAUAGAUCGGCGAUCCAUUAAUACAUGAGGAUCACCCAUGUAGAAGGCACUUCACUAC
apparent Kd [1]: 6.01 nM | apparent Kd [2]: 70.7 nM

GGACUUCCUGAGGAUAUUGUAUCACCUGAUUGAUAAGAAGGCAGAACAUGAGGAUCACCCAUGUGGGUACUCGG
apparent Kd [1]: 136 nM | apparent Kd [2]: 125 nM

UUGAGGUGCAAGAAGGAUCACAUGAGGAUCACCCAUGUGAUGUGAAGUCUCGAGAUUUUAUAUCGAUAGGAUAUUGCACCGAAC
apparent Kd [3]: 5.13 nM | apparent Kd [4]: 5.33 nM

GGUAUCGGAGGAGGAUAUGAGCGUAUCGCUGCCUCAGAAGGCCUACUGAUACAUGAGGAUCACCCAUGUUGCGGUAAUCCUACU
apparent Kd [1]: 283 nM | apparent Kd [2]: 23.5 nM

GUGCUUUGGGAGAAGGCCGAUAGCAAAGCUAUCGGAGGAUAUUCAUACCGGAAACGGACAUGAGGAUCACCCAUGUGGCACAAA
apparent Kd [3]: 1430 nM | apparent Kd [4]: 44.5 nM

ACUAGAUGAGGAUAUGCAUAUUUUCGUGUUCUUCUAGGUUAACAUGAGGAUCACCCAUGUAGAAGGCGUCUGGA
apparent Kd [1]: 19.6 nM | apparent Kd [2]: 37.7 nM

UUUGUACAUGAGGAUCACCCAUGUUAGGAUAUCUCGCCGUCGGCUUGCCGACGGUAUUAGAGAAGGGACAAGGG
apparent Kd [1]: 136 nM | apparent Kd [2]: 108 nM

CCUACGUGAGGAUAUGCAACUAACACGUUAGACAAAUAGUUGCAGAAGGCACAUGAGGAUCACCCAUGUGAACC
apparent Kd [1]: 29.8 nM | apparent Kd [2]: 34.9 nM

UAUAUGUCAGGAUAUUGAUUGGGAUGGAAUUUAGUUUUGGUUAAGAAGGGACAUGAGGAUCACCCAUGUUCCUC
apparent Kd [1]: 17.1 nM | apparent Kd [2]: 18.4 nM

CAUGUCCUCACAGGAUAUGCAAUGUAUUUCAUUGCAGAAGGGUGAAUACAUGAGGAUCACCCAUGUGGACAUGAUAUAUUUAAG
apparent Kd [3]: 880 nM | apparent Kd [4]: 76.6 nM

AUCUUUAACAUAGGAUAUAGUAUGAAGGUUUAUUUAGAAGGAUGUCACAUGAGGAUCACCCAUGUAUUAGGAUUACCCAUGUAU
apparent Kd [1]: 30.1 nM | apparent Kd [2]: 23.1 nM

GGGUACAUCGUAGGAUAUCAUGUAAAUACAUGAGGAUCACCCAUGUCGAUGGAGACAUCGGAGAUUGAGAAGGCCGAUGUACCG
apparent Kd [3]: 206 nM | apparent Kd [4]: 17.9 nM

AAACACGGACAUGAGGAUCACCCAUGUAAUAAUAACAUUGGGAGAAGGCCGAUUGCAAAGCAAUCGGAGGAUAUUCAUACCGUG
apparent Kd [3]: 279 nM | apparent Kd [4]: 447 nM

AGGGUAGUAGGAUAUACAUGAGGAUCACCCAUGUUUCCAUUACGUGACUGGUCCUAGUGUAGAAGGGCUAGCAC
apparent Kd [2]: 17.4 nM

CUGGUGUGAGGAUAUCAGGACACGUAAGCGGGCGUGUCAAAUGAGAAGGCACAUGAGGAUCACCCAUGUGGGAC
apparent Kd [1]: 34 nM | apparent Kd [2]: 214 nM

GGAGCACGCACAGGAUAUCCGGCGGCGCUCGUCGGAGAAGGGUGACAUGAGGAUCACCCAUGUACGUGCAACUCAGUUUGAGUG
apparent Kd [3]: 95.6 nM | apparent Kd [4]: 40.4 nM

GUCAUACAUGAGGAUCACCCAUGUAAGGAUAUGCUAGCGGUCGGAAGACUGACUGCUAGCAGAAGGUACAUGAU
apparent Kd [1]: 67.1 nM | apparent Kd [2]: 92.5 nM

CCAUUUACUGAGGAUAUUGCAUCACCCGACUGAUAAGAAGGCAGAACAUGAGGAUCACCCAUGUGGGUACUCAC
apparent Kd [1]: 73.7 nM | apparent Kd [2]: 105 nM

GAAUACACCCGACGGGUGUCCGGCAAGGAUAUGAUGAGGGCGAUGCUACAUGAGGAUCACCCAUGUCAGAAGGUGCCCUCCAGG
apparent Kd [1]: 6.59 nM | apparent Kd [2]: 7.19 nM

UUUUAACAUGAGGAUCACCCAUGUGAGGAUAUCGAAAUUUAUAUUUAUAUUUAUAUUACGAGAAGGCACAUUUU
apparent Kd [1]: 84.9 nM | apparent Kd [2]: 102 nM

UAAUUAAGUGUGAGGAUAUGCUGGUCCUUGGAUCAGCAGAAGGCACAUGAGGAUCACCCAUGUAAUAUAUUUAU
apparent Kd [1]: 97.4 nM | apparent Kd [2]: 493 nM

GUGUAGAUAGGAUAUGCGUGAGUCUAGCGAAGCUAGAUUCUACAUGAGGAUCACCCAUGUAGAAGGGUCUACAC
apparent Kd [1]: 17.2 nM | apparent Kd [2]: 18.5 nM

ACGAGGUCAGGAUAUACGGAGAGAGGGAGUUGGUUAGGGUAACAUGAGGAUCACCCAUGUAGAAGGGACUAGGG
apparent Kd [1]: 48.6 nM | apparent Kd [2]: 40.3 nM

AAGGACUGUAAAUAAGUAGAAAUACAUGAGGAUCACCCAUGUAAGGAUAUCGUCAGGAAUACUGACGAGAAGGUACAUCAGUCC
apparent Kd [1]: 14.5 nM | apparent Kd [2]: 18.6 nM

GUAGCAUACGGAGGAUAUUCAUAUAAUAAAUAAACAUGAGGAUCACCCAUGUGGCGAAAGCCUUGGGAGAAGGCCGAAUGCUAC
apparent Kd [3]: 805 nM | apparent Kd [4]: 39.8 nM

UUACUCAUGUAAGGAUAUGCAGCCGUUUCGGCUGCAGAAGGUACUAUAAUACAUGAGGAUCACCCAUGUCUAUUUAAUUUUUAC
apparent Kd [3]: 42.6 nM | apparent Kd [4]: 24.2 nM

AAUUAUUUGUAGAAGGAAGGAGAUUUUGUAUUCUUAGGAUAUACUAUUACAUGAGGAUCACCCAUGUUUGUUGGGUUGCAAUGU
apparent Kd [1]: 315 nM | apparent Kd [2]: 323 nM

AGCAUGUGAGGAUAUGCGGACUCCGGUAAAGCUGGAGUCCAGUAGAAGGCACAUGAGGAUCACCCAUGUGAGAU
apparent Kd [1]: 59.7 nM | apparent Kd [2]: 212 nM

GGAAAACAUGAGGAUCACCCAUGUGAGGAUAUCGAUGUCCAAAAACAAGUGCGGGACUCGAGAAGGCACUUGGA
apparent Kd [1]: 35 nM | apparent Kd [2]: 23.2 nM

UGGCGACAUGAGGAUCACCCAUGUAUUUCCAGUUAAGGAUAUAGGUGCUAGCAACGGCAGCUAGAAGGUGAGAUAA
apparent Kd [3]: 42 nM | apparent Kd [4]: 58 nM

GGCUCAUUUACAUUAAUGUGCAGACAGGAUAUCCACGGCGGUUCCUACAUGAGGAUCACCCAUGUGGAGAAGGGUCGCUAAUGG
apparent Kd [1]: 19.6 nM | apparent Kd [2]: 28 nM

AGCAACAUGAGGAUCACCCAUGUUGGUUCGAAAACGGACUCACAGGAUAUACGGCAUAAUCGCUCGUAGAAGGGUGCGUCCUCA
apparent Kd [3]: 14 nM | apparent Kd [4]: 12.8 nM

GUACUGUAGUGAGGAUAUACGAGUUCGAUAGAACGGCGAUCCAAUUAUACAUGAGGAUCACCCAUGUAGAAGGCACUUCAGUAC
apparent Kd [1]: 8.88 nM | apparent Kd [2]: 50 nM

AUAAGUGCAGGAUAUACGGGAAGCUAGCGAAAGCUAGCAAAACAUGAGGAUCACCCAUGUAGAAGGGCACAAUA
apparent Kd [1]: 57.4 nM | apparent Kd [2]: 121 nM

UCAUUGGUAGUGAGGAUAUCGGUGUGAUGGAAUGACGAGAAGGCACAUGAGGAUCACCCAUGUAAGAUUGGGCU
apparent Kd [1]: 314 nM | apparent Kd [2]: 436 nM

UGAUCCGUGUAGGAUAUCUGUUGGCCGCCGACUGGAGAAGGGCACACAUGAGGAUCACCCAUGUGUGGGCAUAA
apparent Kd [1]: 17.8 nM | apparent Kd [2]: 19.6 nM

AAGAUGUCUUGAGGAUAUCCAAAGGAAACCGCAGGAGAAGGCAGGACAUGAGGAUCACCCAUGUUGGGUUUAAUGCGAACAUAA
apparent Kd [1]: 102 nM | apparent Kd [2]: 342 nM

UCCACUGCUGAGAAGGGAUACGUCUGGUUCGCAUCAGGAUAUCGAUACAGUGCAGCAUGAGGACAUGAGGAUCACCCAUGUGUG
apparent Kd [3]: 103 nM | apparent Kd [4]: 53.6 nM

AGCUACACCCAGAAGGACAUGAGGAUCACCCAUGUAGGAUAUGGGAGACACAGUCCCAUGUAGAGAAAUUACGCUAGUGUAGCG
apparent Kd [3]: 102 nM | apparent Kd [4]: 46.5 nM

CGAGUGUAAGGAUAUUCGGCACCAGAGAACGAUCUGGCGUAGAAGAAGGUACAUGAGGAUCACCCAUGUGGUUA
apparent Kd [1]: 158 nM | apparent Kd [2]: 41.7 nM

ACAUGAGGAUCACCCAUGUAUUACAUGGUUAAGUUUAUUAACAGAAGGCGAAAUUACCACUUUUUCGAGGAUAUGUAUUCUAUA
apparent Kd [1]: 38.2 nM | apparent Kd [2]: 52.7 nM

CGAAGCCCGUAGAAGGGUGACAUGAGGAUCACCCAUGUGCGAGCGGAGGGAGUCAGCGGCUCGCCACAGGAUAUACGGAGCUCG
apparent Kd [3]: 151 nM | apparent Kd [4]: 67.9 nM

CACUGCAAUGUAGGAUAUCGACUGGAUAACAGUCGAGAAGGACAUGAGGAUCACCCAUGUACUAAUAGUGAUAAUAAAGCAGUG
apparent Kd [1]: 13.5 nM | apparent Kd [2]: 55 nM
